Data on two compounds can be found in ChEMBL document CHEMBL2331349, “Discovery of olmesartan hexetil: a new potential prodrug of olmesartan” (Bioorg Med Chem Lett, 2013).

The term Cmax denotes the highest concentration seen after dosing. As usually defined, the Tmax is the time from dosing to the highest level. Broadly, the half-life is the time in which the quantity being followed falls by half.

Structures are written as SMILES. Bounds are passed on as bounds.

Series [1] has as its system Rattus norvegicus. Briefly: Cmax in Sprague-Dawley rat assessed as olmesartan at 20 mg/kg, po. The class given is ADME, organism-based. The arrangement: dose 20 mg/kg, route oral. Conditions: in vivo. The method in brief: (§1)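 Male Sprague-Dawley rats (n = 4) dosed orally by feeding tube, 20 mg/kg as olmesartan. Carotid artery blood drawn at 0, 0.5, 1, 2, 3, 4, 6, 8, 10 h; plasma stored until analysis. Olmesartan measured by modified LC–MS/MS. Non-compartmental analysis; AUClast by trapezoidal rule; Tmax given as median (range), others mean ± SD.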

Series [2] deals with Rattus norvegicus. Briefly: Tmax in Sprague-Dawley rat assessed as olmesartan at 20 mg/kg, po. Type of series: ADME, organism-based. The arrangement: dose 20 mg/kg, route oral. Conditions: in vivo. The method in brief:
as §1

The nature of series [3]: Half life in rat plasma at 1 uM. Type of series: ADME, cell-free. An outline of the steps: (§2)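 Substrate added from acetonitrile stock to rat plasma or simulated gastric juice, 1 µM final, 37 °C. Samples at 0, 15, 30, 60, 120 min quenched with twofold cold acetonitrile containing internal standard, centrifuged, supernatant analysed by LC–MS/MS. Half-life reported as mean of duplicate experiments.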

Series [4] deals with Rattus norvegicus. The series is described as follows: AUClast in Sprague-Dawley rat assessed as olmesartan at 20 mg/kg, po. The class given is ADME, organism-based, Plasma. Details: time 0 - last, dose 20 mg/kg, route oral. The note with it: in vivo. The method in brief: as §1
Series [5] is described as follows: Half life in rat liver microsomes at 1 uM. The class given is ADME, Microsome. An outline of the steps:
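Incubation with rat liver microsomes, 0.5 mg/mL total protein, 1.2 mM NADPH, 100 mM phosphate buffer pH 7.4. Substrate added from acetonitrile stock to 1 µM final, 37 °C. Samples at 0, 15, 30, 60, 120 min quenched with twofold cold acetonitrile containing internal standard, centrifuged, supernatant by LC–MS/MS. Mean of duplicate experiments.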

The nature of series [6]: Half life in simulated gastric juice at 1 uM. Type of series: physicochemical. The method in brief:
as §2

Regarding `CCCc1nc(C(C)(C)O)c(C(=O)OC(C)OC(=O)OC2CCCCC2)n1Cc1ccc(-c2ccccc2-c2nnn[nH]2)cc1` (stereo not given) [OLMESARTAN HEXETIL], the Cmax with Rattus norvegicus [1] was determined as 1374.7 ng/mL. Also, the Tmax with Rattus norvegicus [2] was found to be 54 min. For the same compound, the half-life at 1 µM is 1.54 min in series [3], 2.77 min in series [5] and 390 min in series [6]. Besides, the AUClast in the series with Rattus norvegicus [4] was 3013.8 ng·h/mL.

As for `CCCc1nc(C(C)(C)O)c(C(=O)OCc2oc(=O)oc2C)n1Cc1ccc(-c2ccccc2-c2nnn[nH]2)cc1` [OLMESARTAN MEDOXOMIL], in the series on Rattus norvegicus [1], the Cmax came to 153.6 ng/mL. Besides, in the series with Rattus norvegicus [2], the time of peak concentration (Tmax) worked out at 60 min. Besides, the AUClast in the series with Rattus norvegicus [4] is 501.9 ng·h/mL. This compound also had a half-life at 1 µM in series [6] above 1000 min.
